Screens: PubChem, Sanford-Burnham Center for Chemical Genomics
Only some compounds are listed: those with a hit (about 1.5% of all), similar ones and a draw of the others.
APJ ag – agonists of human apelin receptor APJ, primary screen, CHO-K1 cells, PathHunter beta-arrestin, luminescence; 0% DMSO wells, 100% apelin; activation, % at 20 µM; 330,000 tested, 0.11% active;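 active = activation more than six SD over the plate average, tested at 20 µM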
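Test system: CHO-K1 APJ beta-arrestin complementation cell line. Amount: cell density 1000 per well. Controls: DMSO negative, 10 nM Apelin-13 positive. Signal: luminescent beta-gal fragment complementation, chemiluminescent substrate. Read-out basis: agonist-driven arrestin binding to APJ. Timing: compound stimulation 90 min at 25 °C, detection 60 min.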
CXCR6 block – CXCR6 receptor inhibitors, primary screen, cell-based, beta-arrestin, luminescence, CHO-K1 PathHunter, 1536-well; C-X-C chemokine receptor type 6 (Homo sapiens), O00574; AID 602244, 2012; 360,000 tested, 0.36% active; inhibition, % at 20 µM; in the data active = inhibition above about 34%, passing the limit was not always enough;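 also: antagonist mode with CXCL16 agonist at 10 nM final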
EBI2 antag – EBI2 receptor antagonists, beta-arrestin recruitment, primary screen, cell-based, luminescence, 7a,25-OHC stimulation, uHTS; 7a,25-OHC stimulated; inhibition, % at 5 µM; 360,000 tested, 0.81% active; in the data active = inhibition above about 38%;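 also: enzyme fragment complementation signal reports receptor beta-arrestin coupling in cells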
Target sequence (P32249 whole entry, looked up, the tested form may be a part): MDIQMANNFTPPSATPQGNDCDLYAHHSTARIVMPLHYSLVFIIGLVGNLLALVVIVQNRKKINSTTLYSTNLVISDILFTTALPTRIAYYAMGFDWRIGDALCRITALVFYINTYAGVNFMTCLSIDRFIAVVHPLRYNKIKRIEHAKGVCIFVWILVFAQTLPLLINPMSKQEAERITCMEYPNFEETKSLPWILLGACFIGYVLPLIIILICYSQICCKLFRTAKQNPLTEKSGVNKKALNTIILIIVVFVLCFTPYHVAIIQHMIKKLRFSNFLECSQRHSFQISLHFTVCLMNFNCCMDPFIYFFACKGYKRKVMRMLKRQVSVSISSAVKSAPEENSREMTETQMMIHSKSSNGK
APJ antagonist – antagonists of human apelin receptor APJ, primary screen, CHO-K1 cells, beta-arrestin complementation, luminescence | P35414 | inhibition, % at 20 µM | 330,000 tested, 0.32% active | AID 2521, 2010;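 active = inhibition above about 40% at 20 µM, limit read from the data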;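 also: cells challenged with 10 nM apelin-13 agonist together with compound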
CCR6 antagonist – CCR6 receptor antagonists, primary screen, cell-based, CHO-K1, luminescence, beta-arrestin, uHTS; AID 493098, 2011; inhibition, % at 20 µM; 340,000 tested, 0.49% active; CHO-K1 CCR6 PathHunter beta-arrestin, CCL20-stimulated; C-C chemokine receptor type 6 (Homo sapiens), P51684;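 active = compounds whose inhibition of the agonist-driven luminescence signal at 20 µM reaches about 50%, limit read from the data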;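 also: cells stimulated with CCL20 at 14 nM final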
EBI2 antag conf – EBI2 antagonist hit retest, beta-arrestin, confirmation, cell-based, single concentration, luminescence, 7a,25-OHC stimulation; shares compounds with EBI2 antag; 7a,25-OHC antagonism; inhibition, % at 5 µM; 2,400 tested, 29% active;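 active = inhibition of at least 50%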
EBI2 agonist – EBI2 agonist activity of antagonist hits, confirmation, counter-screen for EBI2 antagonist project, cell-based, single concentration, agonist mode, luminescence; AID 652000, 2013; 2,400 tested, under 10 active; EBI2-expressing cells, 60 min; 0% vehicle, 100% 7α,25-dihydroxycholesterol control; shares compounds with EBI2 antag; activation, % at 5 µM;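 active = activation of at least 50%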
bGal cs – E. coli beta-galactosidase enzyme inhibition, confirmation, counter-screen for EBI2 antagonist project, biochemical, luminescence, single concentration. 2,400 tested, 1% active. AID 652176, 2013. purified beta-galactosidase, luminescent Galacton Star, 15 min. inhibition, % at 5 µM. shares compounds with EBI2 antag;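 active = replicate-average signal at least 3 plate SD below neutral wells, shown as high inhibition, flagging enzyme-inhibiting false positives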;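 also: higher means stronger loss of beta-gal luminescence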
Numbers stand for hits; - = inactive; . = not tested or not shown.

SMILES	APJ ag	CXCR6 block	EBI2 antag	APJ antagonist	CCR6 antagonist	EBI2 antag conf	EBI2 agonist	bGal cs
O=C(/C=C/c1ccc(OCc2ccccc2)c(OCc2ccccc2)c1)c1cccnc1	-	-	46	-	-	-	-	-
CCOc1ccccc1OCCCC(=O)Nc1cccc(-n2cnnn2)c1C	-	-	-	-	-	.	.	.
CCCN1C(=O)/C(=C\C=C2\N(CC)c3ccccc3C2(C)C)SC1=S	.	-	-	.	-	.	.	.
CC(N)c1csc(Nc2ccc(S(C)(=O)=O)cc2)n1 (stereo not drawn)	.	-	-	.	.	.	.	.
CC(=O)CSc1nc2ccc(Nc3nc(N4CCOCC4)nc(N4CCOCC4)n3)cc2s1	-	-	44.1	-	-	-	-	-
COc1ccc(N(C)S(=O)(=O)c2ccc(Cl)c(C(=O)NCC(C)(C)N3CCOCC3)c2)cc1	-	-	-	-	-	.	.	.
CS(=O)(=O)N(CC(=O)NCCSc1ccc(Cl)cc1)c1ccc2c(c1)OCO2	-	-	87	-	-	63	-	-
CC(C)CN=Cc1c(O)c([N+](=O)[O-])cc2oc3c(c12)CCCC3	-	-	-	-	-	.	.	.
Cc1cccc(C)c1-n1nnnc1C(c1cccc2ccccc12)N1CCN(C/C=C/c2ccccc2)CC1 (stereo not drawn)	.	-	-	.	.	.	.	.
COc1ccc(N2CCN(C(=O)c3cc(=O)c4cc(C)ccc4o3)CC2)cc1	-	-	92	-	-	82	-	-
O=C(NCc1ccc(Cl)cc1)C1CCN(S(=O)(=O)c2cccnc2)CC1	-	-	50	-	-	-	-	-
Cc1ccc(CNC(=O)C2CCN(C(=O)Nc3ccc(C)cc3)CC2)cc1	-	-	61.6	-	-	-	-	-
Cc1ccc(S(=O)(=O)N2CCN(C(=O)CCCOc3ccc(Cl)cc3C)CC2)cc1	-	-	79	-	-	-	-	-
CCN(CC)S(=O)(=O)c1ccc(C(=O)NCc2ccc(C)cc2)cc1	-	-	62.9	-	-	54.8	-	-
S=C1NC[C@H](CC2CCCCC2)N1CCc1cccc2ccccc12	-	-	51.4	-	-	-	-	-
Clc1cccc(Cl)c1/C=C/c1nc2ccccc2[nH]1	-	-	-	-	-	.	.	.
O=C(/C=C/c1ccc([N+](=O)[O-])cc1)N1CCN(Cc2ccccc2)CC1	-	-	90	-	-	64	-	-
O=C(Cn1nnc2c(sc3nc4c(c(-c5ccccc5)c32)CCC4)c1=O)c1ccccc1	-	-	29.1	-	-	-	-	-
Cn1nnnc1SCC(=O)Nc1nc2c(F)c(F)c(F)cc2s1	-	-	-	-	-	.	.	.
O=C(CSc1ccc(Cl)cc1)N1CCN(c2ccc(Cl)cc2[N+](=O)[O-])CC1	-	-	82	-	-	76	-	-
COc1cccc(-c2csc(N3CCN(C(=O)Nc4ccc(Cl)cc4)CC3)n2)c1	-	-	42	-	-	-	-	-
COc1ccc(-c2nnc3n2N=C(C)CS3)cc1	-	-	-	-	-	.	.	.
CC(C)(C)OC(=O)N(CCc1ccccc1)Cc1ccc(OCc2cccc(NC(=O)/C=C/c3ccccc3)c2)cc1	.	-	58.9	.	-	-	-	-
O=C(NCc1ccc(Cl)cc1)C1CCN(C(=O)c2ccc(Cl)cc2)CC1	-	-	45	-	-	-	-	-
COCCCN1C(=O)C(CC(=O)NC2CCCCC2)CC(C(=O)N2CCCCCC2)=C1C (stereo not drawn)	.	-	-	.	.	.	.	.
SMILES	APJ ag	CXCR6 block	EBI2 antag	APJ antagonist	CCR6 antagonist	EBI2 antag conf	EBI2 agonist	bGal cs
O=C(NC(=S)Nc1ccccc1C(=O)O)c1cncc(Br)c1	-	-	-	-	-	.	.	.
Cc1ccc(N(Cc2cc3ccc(C)cc3[nH]c2=O)S(=O)(=O)c2ccccc2)cc1	-	-	-	-	-	.	.	.
Cc1cc(C)c(N=C2C(=O)Nc3ccccc32)c(C)c1	-	-	-	-	-	.	.	.
NC(=O)c1cccc(-c2cnc3c(Nc4cccc(OC(F)(F)C(F)F)c4)nccn23)c1	.	-	45	.	.	-	-	-
Oc1ccc(-c2cnc3c(Nc4cccc(OC(F)(F)C(F)F)c4)nccn23)cc1	.	-	73	.	.	-	-	-
C(=C\c1ccccc1)/CN1CCN(C(c2cc3ccccc3o2)c2nnnn2C2CCCC2)CC1 (stereo not drawn)	.	-	51.5	.	.	-	-	-
COc1cc(N=Nc2ccccc2C(=O)O)ccc1O	-	-	-	-	-	.	.	.
CCCCCCc1cc2cc(-c3nnc(-c4ccccc4OC)o3)c(=O)oc2cc1O	-	-	-	-	-	.	.	.
N#Cc1c(Nc2ccccc2)c(/C=N/N=C/c2ccccc2)c[nH]c1=O	-	-	95.8	-	-	85.5	-	-
COc1ccc(OCCN2CCN(S(=O)(=O)c3ccccc3C(F)(F)F)CC2)cc1	-	-	60	-	-	50	-	-
COc1ccc(NC(=O)c2ccc3c(c2)C(=O)N(Cc2cccnc2)C3=O)cc1	-	-	53.3	-	-	-	-	-
CCC(C(=O)Nc1c(C)cccc1C)n1c(-c2ccc(-c3ccccc3)cc2)nc2ccccc21 (stereo not drawn)	.	.	-	.	.	.	.	.
COC(=O)c1ccc(-n2cc(-c3ccc(OC)cc3)[nH]c2=S)cc1	.	-	74	.	-	60	-	-
CCOC(=O)C1C(C)=C(Nc2ccc(OC)cc2)C(=O)N1c1ccc(OC)cc1 (stereo not drawn)	-	-	-	-	-	.	.	.
FC(F)C(F)(F)Oc1cccc(Nc2nccn3c(-c4cccc5cccnc45)cnc23)c1	.	-	47	.	.	-	-	-
Cc1cccc(/C=N/NC(=O)c2cc(-c3cccnc3)nc3c2c(C)nn3-c2ccccc2)c1	-	-	43	-	-	-	-	-
O=C(CCCc1ccccc1)N1CCN(C2CCCCC2)CC1	-	-	-	-	-	.	.	.
O=C1CCN(Cc2ccccc2)C=C1c1ccc2ccccc2c1	-	-	90	-	-	65	-	-
N#CCCn1cc(/C=C(\C#N)c2nc3ccccc3s2)c(-c2ccc(F)cc2)n1	-	-	46	-	-	-	-	-
COc1ccc(C(=O)O/N=C(\N)Cc2ccc(Cl)c(Cl)c2)cc1OC	-	-	-	-	-	.	.	.
O=C(CSc1nnc(-c2ccncc2)o1)N1CCc2ccccc2C1	-	-	-	-	-	.	.	.
